Assay outcomes as filed in PubChem.
An excerpt weighted towards active compounds, which were near 2.5% of everything screened.
PglD DTNB – blocks C. jejuni PglD acetyltransferase activity; hit rate 0.098% among 360,000; purified PglD enzyme, DTNB colorimetric CoA detection; inhibition, % at 12.5 µM; in the data active means inhibition above about 16%, passing the limit was not always enough
SIRT5 block – blocks human SIRT5 desuccinylation of peptide; inhibition, % at 15 µM; Q9NXA8; AID 652115; Purified SirT5, succinyl-peptide AMC, trypsin-coupled fluorescence; hit rate 1.1% among 330,000; in the data active means inhibition above about 15%
ERAP1 HTS inh – inhibitors of human ERAP1 aminopeptidase | Q9NZ08 | recombinant ERAP1, Leu-AMC fluorescence, 60 min | inhibition, % at 10.7 µM | hit rate 0.15% among 340,000;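 active means mean replicate inhibition of at least 30%, or all replicates individually reaching that 30% level; inactive means mean below 30% and not every replicate reaching it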;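 further: 0% = neutral control wells and 100% = L-leucinethiol positive control wells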
DENV2 CPE – inhibitors of DENV2 cytopathic effect; DENV2-infected cells, cytopathic effect rescue, plate reader; CPE inhibition, % at 9.99 µM; hit rate 1.7% among 350,000; AID 651640; in the data active means CPE inhibition above about 20%, passing the limit was not always enough; tested in BHK-21 cells;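 further: 0% = median of neutral control wells and 100% = median of positive control wells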
E-sel inducer – induces E-selectin expression in human endothelial cells; P16581; HUVEC E-selectin immunofluorescence imaging; normalized: neutral wells 0, TNF-alpha wells 100; activation, % at 7.58 µM; hit rate 0.37% among 260,000; AID 686992;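 active means mean E-selectin-positive cell signal at least 10% of the positive control, reached in at least 60% of replicates, without over 20% cell loss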
Target sequence (P16581 whole entry, looked up): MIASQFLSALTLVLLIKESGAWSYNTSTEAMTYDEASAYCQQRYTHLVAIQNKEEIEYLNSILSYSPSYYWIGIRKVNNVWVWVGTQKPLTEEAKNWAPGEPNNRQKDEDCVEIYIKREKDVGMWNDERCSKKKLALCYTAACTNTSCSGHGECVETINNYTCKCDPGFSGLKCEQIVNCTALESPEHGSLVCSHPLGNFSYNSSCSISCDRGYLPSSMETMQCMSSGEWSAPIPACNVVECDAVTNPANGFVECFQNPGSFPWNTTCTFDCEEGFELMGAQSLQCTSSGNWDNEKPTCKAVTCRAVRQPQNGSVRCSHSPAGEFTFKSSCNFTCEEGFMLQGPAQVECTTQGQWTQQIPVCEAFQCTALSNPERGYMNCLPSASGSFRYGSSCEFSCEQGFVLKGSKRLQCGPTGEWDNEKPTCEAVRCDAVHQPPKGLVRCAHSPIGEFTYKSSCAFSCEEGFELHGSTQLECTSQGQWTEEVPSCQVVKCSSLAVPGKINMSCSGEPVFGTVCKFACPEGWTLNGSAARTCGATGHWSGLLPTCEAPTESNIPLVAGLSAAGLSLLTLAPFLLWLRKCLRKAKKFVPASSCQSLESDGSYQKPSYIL
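System: HUVEC, human umbilical vein endothelial cells; quantity: 3,000 cells/well; buffer or medium: EGM-2 medium, gelatin-coated wells; dosing: single-point compound dose; detection: immunofluorescence imaging; evaluation: % PE-positive cells; benchmarks: TNF-alpha, DMSO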
* hit, by the source's call.

What do the screens show for `CC1CCCC(NC(=O)COC(=O)Cc2cn3ccsc3n2)C1C` (stereo not drawn)?
PglD DTNB: -1.8; SIRT5 block: 15.3*; ERAP1 HTS inh: 4.1

How did COCCN(C[C@H]1N[C@H](CO)[C@@H]1c1ccc(-c2ccc(F)cc2)cc1)C(C)=O do in these assays?
PglD DTNB: -1.3; SIRT5 block: 8.8; ERAP1 HTS inh: -4.4; DENV2 CPE: 34.8*; E-sel inducer: 0.0

What do the screens show for `NC(=O)CC(NC(=O)c1ccccc1)c1ccc(NCCN2CCOCC2)c([N+](=O)[O-])c1` (stereo not drawn)?
PglD DTNB: -4.5; DENV2 CPE: -15.3; E-sel inducer: 1.1

Results for Cc1ccc2nc(-c3ccccc3)c(Cc3cccc(Cl)c3)n2c1 ?
PglD DTNB: -5.2; SIRT5 block: 21.7*; ERAP1 HTS inh: -1.8; DENV2 CPE: 4.2

How did CC(=O)N1Cc2cc(C(=O)NCC(F)(F)F)nc(-c3cccc(-c4cncnc4)c3)c2[C@@H]1CCO do in these assays?
SIRT5 block: -3.0; DENV2 CPE: 20.7*; E-sel inducer: 0.4

Results for O=C(C[C@@H]1C[C@@H]2c3cc(NC(=O)NC4CCCCC4)ccc3O[C@@H]2[C@H](CO)O1)NCc1cccnc1 ?
PglD DTNB: 0.0; ERAP1 HTS inh: 1.3; DENV2 CPE: 1.5; E-sel inducer: -0.2

What do the screens show for `Cc1ccc2c(c1)c1c(n2CC(O)CNC2CCCC2)CCCC1` (stereo not drawn)?
PglD DTNB: 4.1; SIRT5 block: -4.2; ERAP1 HTS inh: 3.7; DENV2 CPE: 27.4*

How did COc1cccc(S(=O)(=O)N2C[C@H](O)COC[C@@H]3O[C@@H](CC(=O)N4CCN(c5ccccc5)CC4)CC[C@H]32)c1 do in these assays?
PglD DTNB: -1.6; SIRT5 block: 1.7; ERAP1 HTS inh: 1.8; DENV2 CPE: 5.0; E-sel inducer: 0.2

What do the screens show for `COc1cc(/C=C2\C(=O)N(c3ccc(S(N)(=O)=O)cc3)N=C2C)ccc1OC(=O)c1ccco1`?
SIRT5 block: 2.2; ERAP1 HTS inh: 7.9; DENV2 CPE: 1.7; E-sel inducer: 3.0

What do the screens show for `Cc1cccc(NC(=O)c2nc[nH]c2C(=O)NCCCNC(=O)c2[nH]cnc2C(=O)Nc2cccc(C)c2)c1`?
PglD DTNB: 4.3; SIRT5 block: -3.3; ERAP1 HTS inh: -3.8; DENV2 CPE: 45.2*; E-sel inducer: 0.1

How did Cc1ccccc1-c1cnc(C(O)c2cccc(C)c2C)[nH]1 (stereo not drawn) do in these assays?
PglD DTNB: -0.5; SIRT5 block: -1.2; ERAP1 HTS inh: -1.0; DENV2 CPE: 20.6*; E-sel inducer: -0.1

How did COc1ccc(S(=O)(=O)Nc2ccc3c(c2)C(=O)N([C@@H](C)CO)C[C@@H](C)[C@@H](CN(C)C(=O)Cc2ccccc2)OCCCC[C@@H](C)O3)cc1 do in these assays?
PglD DTNB: 1.1; SIRT5 block: 4.1; ERAP1 HTS inh: -2.7; DENV2 CPE: 21.1*; E-sel inducer: -0.1

What do the screens show for `O=C(COC(=O)C1CCN(c2ccc(C(F)(F)F)cn2)CC1)c1ccccc1`?
PglD DTNB: -0.7; SIRT5 block: -6.7; ERAP1 HTS inh: -0.6; DENV2 CPE: -11.0

What do the screens show for `CC(c1ccccc1)N1CC(C(=O)N2CCN(c3ccccc3)CC2)CC1=O` (stereo not drawn)?
PglD DTNB: 1.6; SIRT5 block: -2.9; ERAP1 HTS inh: -0.6; DENV2 CPE: -1.1; E-sel inducer: -0.4

Results for CO[C@H]1CN(C)C(=O)c2cc(NS(=O)(=O)c3ccccc3)ccc2OC[C@H](C)NC[C@H]1C ?
PglD DTNB: -1.5; ERAP1 HTS inh: -2.7; DENV2 CPE: 1.2; E-sel inducer: -0.3

How did Cc1ccc(-c2cnc3c(c2)C(=O)N([C@@H](C)CO)C[C@@H](C)[C@@H](CN(C)CC2CC2)O3)cc1 do in these assays?
SIRT5 block: 15.6*; ERAP1 HTS inh: -1.5; DENV2 CPE: -4.9; E-sel inducer: 0.0

Results for COc1ccc2c3c([nH]c2c1)[C@@H](CO)N(Cc1ccccc1Cl)CC31CCN(C(=O)C2CC2)CC1 ?
SIRT5 block: -1.3; ERAP1 HTS inh: -0.4; DENV2 CPE: inconclusive; E-sel inducer: -0.1

Results for Cc1ccc(S(=O)(=O)N(C)C[C@@H]2Oc3ccc(NC(=O)NC(C)C)cc3C(=O)N([C@@H](C)CO)C[C@H]2C)cc1 ?
PglD DTNB: 1.2; SIRT5 block: -1.1; ERAP1 HTS inh: -2.1; DENV2 CPE: -5.3; E-sel inducer: 0.0

Results for COc1ccc(NC(=O)Nc2ccc3c(c2)CC(=O)N([C@H](C)CO)C[C@H](C)[C@@H](CN(C)S(=O)(=O)c2ccc(OC)cc2)O3)cc1 ?
PglD DTNB: 2.1; SIRT5 block: 3.7; ERAP1 HTS inh: -2.0; DENV2 CPE: 69.6*; E-sel inducer: 0.4

How did C[C@H]1CN([C@@H](C)CO)C(=O)c2cc(NC(=O)CCCCCC(=O)Nc3ccccc3N)ccc2O[C@H]1CN(C)Cc1ccc(Cl)c(Cl)c1 do in these assays?
PglD DTNB: -1.9; SIRT5 block: 21.2*; ERAP1 HTS inh: -0.7; DENV2 CPE: -6.3; E-sel inducer: 5.9

Results for O=C(c1cccc(Cl)c1)N1CCCC(C(=O)N2CCCCCC2)C1 (stereo not drawn) ?
PglD DTNB: 5.9

What do the screens show for `CCOc1ccccc1NC(=O)CSc1ccc([N+](=O)[O-])cc1`?
PglD DTNB: 1.8; SIRT5 block: 5.3; ERAP1 HTS inh: -4.6; DENV2 CPE: 1.2; E-sel inducer: 0.1

What do the screens show for `O=C1CSC(c2ccncc2)N1Cc1ccccc1` (stereo not drawn)?
ERAP1 HTS inh: -1.3; DENV2 CPE: -5.5

How did O=C(Nc1ccc2c(c1)[C@@H]1C[C@@H](CC(=O)N3CCc4ccccc4C3)O[C@H](CO)[C@@H]1O2)c1cccnc1 do in these assays?
PglD DTNB: 4.6; SIRT5 block: 0.4; ERAP1 HTS inh: 1.7; DENV2 CPE: 0.3; E-sel inducer: -0.1

How did COc1cccc(/C=N/NC(=O)C(=O)N/N=C/c2cccc(OC)c2OC)c1OC do in these assays?
PglD DTNB: -2.1; SIRT5 block: -2.8; ERAP1 HTS inh: -2.0; DENV2 CPE: 85.0*

How did Cc1noc(C)c1NC(=O)Nc1cccc2c1O[C@H](CN(C)Cc1ccc(C(=O)Nc3ccccc3N)cc1)[C@@H](C)CN([C@@H](C)CO)C2=O do in these assays?
SIRT5 block: 22.2*; ERAP1 HTS inh: 1.7; DENV2 CPE: 0.8; E-sel inducer: 1.0

What do the screens show for `CC(C)(C)OC(=O)[C@H](NC(=O)OCc1ccccc1)c1ccccc1`?
PglD DTNB: 1.7; ERAP1 HTS inh: 1.7; DENV2 CPE: -7.5; E-sel inducer: 0.1

What do the screens show for `O=C1NC(=O)c2cc([N+](=O)[O-])cc3cccc1c23`?
SIRT5 block: -3.0; ERAP1 HTS inh: -0.9; DENV2 CPE: 0.9

How did C(/C=C/c1ccccn1)=C\c1ccccc1 do in these assays?
SIRT5 block: 4.6; ERAP1 HTS inh: -0.9; DENV2 CPE: 6.3
